Values belong to the molecule of their own block, whether it stands above or below them.
Experiments:
[1] = test system: Trypanosoma cruzi; experiment: Concentration required to inhibit proliferation of the epimastigote form of Trypanosoma cruzi; assay type: functional, organism-based
In short: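 T. cruzi epimastigotes (Y strain) at 28 °C in brain–heart infusion (37 g/L) with hemin (20 mg/L) and 10% newborn calf serum; inoculum (2–3) × 10⁶ cells/mL, 1 mL. Drugs at 1, 10, 50 and 100 μg/mL, each in quadruplicate, with a drug-free control. Growth read as absorbance at 600 nm; percent inhibition from the change in absorbance of drug-treated versus control cultures between start and end.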

[2] = test system: Trypanosoma cruzi; experiment: Growth inhibition of the intracellular Trypanosoma cruzi was measured by no. of parasites per 100 myoblasts (T. cruzi ) after 48 hr at the concentration of 0.5 (ug/mL); assay type: functional
[3] = test system: Trypanosoma cruzi; experiment: Growth inhibition of the intracellular Trypanosoma cruzi was measured by no. of parasites per 100 myoblasts (T. cruzi ) after time gap of 72 hr at the concentration of 2.5 ug/mL; assay type: functional
[4] = test system: Trypanosoma cruzi; experiment: Growth inhibition of the intracellular Trypanosoma cruzi was measured by counting percentage of myoblasts with Trypanosoma cruzi parasite after 48 hr at the concentration of 1.0 (ug/mL); assay type: functional
[5] = test system: Trypanosoma cruzi; experiment: Growth inhibition of the intracellular Trypanosoma cruzi was measured by no. of parasites per 100 myoblasts (T. cruzi ) after 48 hr at the concentration of 0.1 (ug/mL); assay type: functional
[6] = test system: Trypanosoma cruzi; experiment: Growth inhibition of the intracellular Trypanosoma cruzi was measured by counting percentage of myoblasts with Trypanosoma cruzi parasite after 24 hr (absence of compound); assay type: functional
[7] = test system: Trypanosoma cruzi; experiment: Growth inhibition of the intracellular Trypanosoma cruzi was measured by counting percentage of myoblasts with Trypanosoma cruzi parasite after 72 hr at the concentration of 0.1 (ug/mL); assay type: functional
[8] = test system: Trypanosoma cruzi; experiment: Growth inhibition of the intracellular Trypanosoma cruzi was measured by no. of parasites per 100 myoblasts (T. cruzi ) after time gap of 48 hr at the concentration of 5.0 ug/mL; assay type: functional
[9] = test system: Trypanosoma cruzi; experiment: Growth inhibition of the intracellular Trypanosoma cruzi was measured by counting percentage of myoblasts with Trypanosoma cruzi parasite after time gap of 48 hr at the concentration of 1.0 ug/mL; assay type: functional
[10] = test system: Trypanosoma cruzi; experiment: Growth inhibition of the intracellular Trypanosoma cruzi was measured by counting percentage of myoblasts with Trypanosoma cruzi parasite after time gap of 24 hr (with out compound); assay type: functional
[11] = test system: Trypanosoma cruzi; experiment: Growth inhibition of the intracellular Trypanosoma cruzi was measured by counting percentage of myoblasts with Trypanosoma cruzi parasite after time gap of 72 hr at the concentration of 2.5 ug/mL; assay type: functional
[12] = test system: Trypanosoma cruzi; experiment: Growth inhibition of the intracellular Trypanosoma cruzi was measured by no. of parasites per 100 myoblasts (T. cruzi ) after time gap of 72 hr at the concentration of 1.0 ug/mL; assay type: functional
[13] = test system: Trypanosoma cruzi; experiment: Growth inhibition of the intracellular Trypanosoma cruzi was measured by counting no. of parasites per 100 myoblasts (T. cruzi ) after 48 hr (absence of compound); assay type: functional
[14] = test system: Trypanosoma cruzi; experiment: Growth inhibition of the intracellular Trypanosoma cruzi was measured by counting percentage of myoblasts with Trypanosoma cruzi parasite after 48 hr at the concentration of 0.1 (ug/mL); assay type: functional
[15] = test system: Trypanosoma cruzi; experiment: Growth inhibition of the intracellular Trypanosoma cruzi was measured by counting no. of parasites per 100 myoblasts (T. cruzi ) after 24 h (absence of compound); assay type: functional
[16] = test system: Trypanosoma cruzi; experiment: Growth inhibition of the intracellular Trypanosoma cruzi was measured by no. of parasites per 100 myoblasts (T. cruzi ) after time gap of 48 hr at the concentration of 1.0 ug/mL; assay type: functional
[17] = test system: Trypanosoma cruzi; experiment: Growth inhibition of the intracellular Trypanosoma cruzi was measured by counting percentage of myoblasts with Trypanosoma cruzi parasite after 48 hr at the concentration of 0.5 (ug/mL); assay type: functional
[18] = test system: Trypanosoma cruzi; experiment: Growth inhibition of the intracellular Trypanosoma cruzi was measured by no. of parasites per 100 myoblasts (T. cruzi ) after 72 hr at the concentration of 1.0 (ug/mL); assay type: functional
[19] = test system: Trypanosoma cruzi; experiment: Growth inhibition of the intracellular Trypanosoma cruzi was measured by no. of parasites per 100 myoblasts (T. cruzi ) after 72 hr (absence of compound); assay type: functional
[20] = test system: Trypanosoma cruzi; experiment: Growth inhibition of the intracellular Trypanosoma cruzi was measured by no. of parasites per 100 myoblasts (T. cruzi ) after time gap of 48 hr (with out compound); assay type: functional
[21] = test system: Trypanosoma cruzi; experiment: Growth inhibition of the intracellular Trypanosoma cruzi was measured by no. of parasites per 100 myoblasts (T. cruzi ) after time gap of 72 hr (absence of compound); assay type: functional
[22] = test system: Trypanosoma cruzi; experiment: Growth inhibition of the intracellular Trypanosoma cruzi was measured by counting percentage of myoblasts with Trypanosoma cruzi parasite after time gap of 48 hr at the concentration of 5.0 ug/mL; assay type: functional
[23] = test system: Trypanosoma cruzi; experiment: Growth inhibition of the intracellular Trypanosoma cruzi was measured by counting percentage of myoblasts with Trypanosoma cruzi parasite after 48 hr (absence of compound); assay type: functional
[24] = test system: Trypanosoma cruzi; experiment: Growth inhibition of the intracellular Trypanosoma cruzi was measured by no. of parasites per 100 myoblasts (T. cruzi ) after time gap of 72 hr at the concentration of 5.0 ug/mL; assay type: functional
[25] = test system: Trypanosoma cruzi; experiment: Growth inhibition of the intracellular Trypanosoma cruzi was measured by counting percentage of myoblasts with Trypanosoma cruzi parasite after 72 hr at the concentration of 0.5 (ug/mL); assay type: functional
[26] = test system: Trypanosoma cruzi; experiment: Growth inhibition of the intracellular Trypanosoma cruzi was measured by counting percentage of myoblasts with Trypanosoma cruzi parasite after 72 hr (absence of compound); assay type: functional
[27] = test system: Trypanosoma cruzi; experiment: Growth inhibition of the intracellular Trypanosoma cruzi was measured by counting percentage of myoblasts with Trypanosoma cruzi parasite after time gap of 72 hr at the concentration of 5.0 ug/mL; assay type: functional
[28] = test system: Trypanosoma cruzi; experiment: Growth inhibition of the intracellular Trypanosoma cruzi was measured by no. of parasites per 100 myoblasts (T. cruzi ) after 48 hr at the concentration of 1.0 (ug/mL); assay type: functional
[29] = test system: Trypanosoma cruzi; experiment: Growth inhibition of the intracellular Trypanosoma cruzi was measured by counting percentage of myoblasts with Trypanosoma cruzi parasite after time gap of 72h( absence of compound); assay type: functional
[30] = test system: Trypanosoma cruzi; experiment: Growth inhibition of the intracellular Trypanosoma cruzi was measured by no. of parasites per 100 myoblasts (T. cruzi ) after time gap of 48 hr at the concentration of 2.5 ug/mL; assay type: functional
[31] = test system: Trypanosoma cruzi; experiment: Growth inhibition of the intracellular Trypanosoma cruzi was measured by no. of parasites per 100 myoblasts (T. cruzi ) after 72 hr at the concentration of 0.1 (ug/mL); assay type: functional
[32] = test system: Trypanosoma cruzi; experiment: Growth inhibition of the intracellular Trypanosoma cruzi was measured by counting percentage of myoblasts with Trypanosoma cruzi parasite after time gap of 72 hr at the concentration of 1.0 ug/mL; assay type: functional
[33] = test system: Trypanosoma cruzi; experiment: Growth inhibition of the intracellular Trypanosoma cruzi was measured by no. of parasites per 100 myoblasts (T. cruzi ) after 72 hr at the concentration of 0.5 (ug/mL); assay type: functional
[34] = test system: Trypanosoma cruzi; experiment: Growth inhibition of the intracellular Trypanosoma cruzi was measured by no. of parasites per 100 myoblasts (T. cruzi ) after time gap of 24 hr (with out compound); assay type: functional
[35] = test system: Trypanosoma cruzi; experiment: Growth inhibition of the intracellular Trypanosoma cruzi was measured by counting percentage of myoblasts with Trypanosoma cruzi parasite after 72 hr at the concentration of 1.0 (ug/mL); assay type: functional
[36] = test system: Trypanosoma cruzi; experiment: Growth inhibition of the intracellular Trypanosoma cruzi was measured by counting percentage of myoblasts with Trypanosoma cruzi parasite after time gap of 48 hr at the concentration of 2.5 ug/mL; assay type: functional
[37] = test system: Trypanosoma cruzi; experiment: Growth inhibition of the intracellular Trypanosoma cruzi was measured by counting percentage of myoblasts with Trypanosoma cruzi parasite after time gap of 48 hr (with out compound); assay type: functional

SMILES: C/C=C/Oc1ccc(Oc2ccccc2)cc1
IC50 [1]: > 440 µM

SMILES: C=CCOc1ccc(Oc2ccccc2)cc1Cl
IC50 [1]: > 250 µM

SMILES: C=CCOc1ccc(Oc2ccccc2)cc1
IC50 [1]: 221 µM

SMILES: C=CCOc1ccc(Oc2ccc(Br)cc2)cc1
IC50 [1]: > 250 µM

SMILES: C=CCOc1ccc(Cl)cc1Cl
IC50 [1]: 282 µM

SMILES: C=CCOc1ccc(Oc2ccc([N+](=O)[O-])cc2)cc1
IC50 [1]: 230 µM

SMILES: C=CCOc1ccc(Oc2ccccc2)cc1[N+](=O)[O-]
IC50 [1]: 185 µM

SMILES: c1ccc(Cc2ccc(OCCOC3CCCCO3)cc2)cc1 (stereo not given)
IC50 [1]: 282 µM

SMILES: C=CCOc1ccc(Oc2ccc(Cl)cc2)cc1
IC50 [1]: > 250 µM

SMILES: c1ccc(Oc2ccc(OCC3CS3)cc2)cc1 (stereo not given)
IC50 [1]: 3.9 µM

SMILES: C=CCOc1ccc(Oc2ccc(C(=O)c3ccccc3)cc2)cc1
IC50 [1]: > 330 µM

SMILES: N#CSCCOc1ccc(Oc2ccccc2)cc1
R [2]: 98%
R [3]: 76.3%
Myoblasts with parasites [4]: 19.3%
R [5]: 218%
Myoblasts with parasites [6]: 26%
Myoblasts with parasites [7]: 15.5%
R [8]: 48%
Myoblasts with parasites [9]: 20.5%
Myoblasts with parasites [10]: 38%
IC50 [1]: 2.2 µM
Myoblasts with parasites [11]: 17%
R [12]: 85.5%
R [13]: 239.5%
Myoblasts with parasites [14]: 22%
R [15]: 91.8%
R [16]: 59.3%
Myoblasts with parasites [17]: 18.3%
R [18]: 63.5%
R [19]: 578.5%
R [20]: 270.5%
R [21]: 733.5%
Myoblasts with parasites [22]: 19.8%
Myoblasts with parasites [23]: 21.5%
R [24]: 28%
Myoblasts with parasites [25]: 12.5%
Myoblasts with parasites [26]: 27.5%
Myoblasts with parasites [27]: 8.3%
R [28]: 69.3%
Myoblasts with parasites [29]: 24.8%
R [30]: 57%
R [31]: 238%
Myoblasts with parasites [32]: 16.3%
R [33]: 124.5%
R [34]: 85%
Myoblasts with parasites [35]: 15%
Myoblasts with parasites [36]: 20.3%
Myoblasts with parasites [37]: 31.5%

SMILES: CCSC(=O)OC/C=C(\C)CCC=C(C)C
IC50 [1]: 298 µM

SMILES: C=CCOc1ccc(Sc2ccccc2)cc1
IC50 [1]: 324 µM

SMILES: CCSC(=O)OC/C=C(\C)CCC1OC1(C)C (stereo not given)
IC50 [1]: > 380 µM

SMILES: C=CCOc1ccc(Oc2ccc(C(C)=O)cc2)cc1
IC50 [1]: 300 µM

Continued, in another order:

IC50 [1]: 41.9 µM
SMILES: CCOC(=S)SCCOc1ccc(Oc2ccccc2)cc1

IC50 [1]: 85 µM
SMILES: Brc1ccc(Oc2ccc(OCCOC3CCCCO3)cc2)cc1 (stereo not given)

IC50 [1]: 19.1 µM
SMILES: CC(C)COC(=O)SCCOc1ccc(Oc2ccccc2)cc1

IC50 [1]: 37.7 µM
SMILES: CCSC(=O)SCCOc1ccc(Oc2ccccc2)cc1

IC50 [1]: 13.4 µM
SMILES: N#CSCCOc1ccc(Cc2ccccc2)cc1

IC50 [1]: 121 µM
SMILES: c1ccc(COc2ccc(OCCOC3CCCCO3)cc2)cc1 (stereo not given)

IC50 [1]: 143 µM
SMILES: Clc1cc(Oc2ccccc2)ccc1OCCOC1CCCCO1 (stereo not given)

IC50 [1]: 91 µM
SMILES: C=CCOc1ccc(Oc2ccccc2)cc1I

IC50 [1]: 15.1 µM
SMILES: CCOC(=O)SCCOc1ccc(Oc2ccccc2)cc1

IC50 [1]: 67 µM
SMILES: Brc1cc(Oc2ccccc2)ccc1OCCOC1CCCCO1 (stereo not given)

IC50 [1]: 96.1 µM
SMILES: C=CCSC(=S)OCCOc1ccc(Oc2ccccc2)cc1

IC50 [1]: 3.5 µM
SMILES: N#CSCCCOc1ccc(Oc2ccccc2)cc1

IC50 [1]: 97 µM
SMILES: C=CCOc1ccc(Oc2ccccc2)cc1NC(C)=O

IC50 [1]: 93 µM
SMILES: Clc1ccc(OCCOC2CCCCO2)c(Cl)c1 (stereo not given)

IC50 [1]: 182 µM
SMILES: C=CCOc1ccc(Oc2ccccc2)cc1Br

IC50 [1]: 8.1 µM
SMILES: N#CSCCOc1ccc(OCc2ccccc2)cc1

IC50 [1]: 17 µM
SMILES: CCNC(=O)SCCOc1ccc(Oc2ccccc2)cc1

IC50 [1]: 8.6 µM
SMILES: CC1CS(=O)(=O)CCN1/N=C/c1ccc([N+](=O)[O-])o1 (stereo not given) [NIFURTIMOX]
Myoblasts with parasites [4]: 14%
Myoblasts with parasites [6]: 34.5%
R [13]: 155%
R [15]: 80.25%
R [18]: 70.5%
R [19]: 321%
Myoblasts with parasites [23]: 16.25%
Myoblasts with parasites [26]: 20%
R [28]: 64.5%
Myoblasts with parasites [35]: 12.5%
